Here are results for 17 compounds from ChEMBL document CHEMBL5120933, “Direct-to-Biology Accelerates PROTAC Synthesis and the Evaluation of Linker Effects on Permeability and Degradation” (ACS Med Chem Lett, 2022).

The target of test [1] is Protein cereblon/Bromodomain-containing protein 4 (Homo sapiens, UniProt O60885+Q96SW2). Description: PROTAC activity at […]/BRD4 in human HEK293T cells assessed as degradation of BRD4 incubated for 24 hrs by HiBiT assay. The class given is cell-based. (HiBiT is a short tag that completes a luciferase, so light tracks the accessible tagged protein.)
For test [2], the target named is Bromodomain-containing protein 4 (Homo sapiens) (UniProt O60885). As to the kind of experiment: Relative binding affinity to BRD4 (unknown origin).
Test [3] has as its system HEK293. As to the kind of experiment: Cytotoxicity against human HEK293 cells assessed as inhibition of cell viability incubated for 30 mins in presence of CRBN-tracer by nanoBRET assay. It is filed as functional, cell-based. (In BRET a luciferase serves as donor, and the signal depends on an acceptor being close.)
Test [4] has as its system HEK293. As to the kind of experiment: Cytotoxicity against human HEK293 cells assessed as inhibition of cell viability incubated for 24 hrs by cell titer-glo assay. To be noted: HEK293, 24 h.
Test [5] has as its system HEK293. As to the kind of experiment: Cytotoxicity against permeabilized HEK293 cells assessed as inhibition of cell viability incubated for 30 mins in presence of CRBN-tracer by nanoBRET assay. It is filed as functional, cell-based, Homo sapiens. The essentials: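 Transfected HEK293 cells (NanoLuc-CRBN plus DDB1), thawed from frozen into phenol-red-free Opti-MEM (500,000 cells/mL). Wells held CRBN-tracer (7.5 nL) and 11-pt 3-fold titrations (50 uM top assay concentration); 18 uL cells added, then 2 uL 0.5 mg/mL digitonin, 30 min at room temperature. NanoBRET substrate 1:166, no extracellular inhibitor; BRET luminescence at 450-480 nm and 610-LP.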

Test [6] deals with HEK293. As to the kind of experiment: Cytotoxicity against human HEK293 cells assessed as inhibition of cell viability at […] incubated for 30 mins by cell titer-glo assay relative to control. It is filed as functional. (Cellular ATP, detected with luciferase, serves as a proxy for viable cell number.)
The test system of test [7] is HEK293. As to the kind of experiment: Cytotoxicity against human HEK293 cells assessed as inhibition of cell viability at 10 uM incubated for 30 mins by cell titer-glo assay relative to control. The class given is functional. To be noted: HEK293, 0.5 h.
Test [8] deals with HEK293. As to the kind of experiment: Cytotoxicity against human HEK293 cells assessed as inhibition of cell viability at 12 uM incubated for 30 mins by cell titer-glo assay relative to control. To be noted: HEK293, 0.5 h. It is filed as functional.
Setting [9] is: Homo sapiens, HEK293, 0.5 h, read-out: Emax.

Chain of Protein cereblon/Bromodomain-containing protein 4 (Q96SW2 whole entry, looked up, other chains not shown): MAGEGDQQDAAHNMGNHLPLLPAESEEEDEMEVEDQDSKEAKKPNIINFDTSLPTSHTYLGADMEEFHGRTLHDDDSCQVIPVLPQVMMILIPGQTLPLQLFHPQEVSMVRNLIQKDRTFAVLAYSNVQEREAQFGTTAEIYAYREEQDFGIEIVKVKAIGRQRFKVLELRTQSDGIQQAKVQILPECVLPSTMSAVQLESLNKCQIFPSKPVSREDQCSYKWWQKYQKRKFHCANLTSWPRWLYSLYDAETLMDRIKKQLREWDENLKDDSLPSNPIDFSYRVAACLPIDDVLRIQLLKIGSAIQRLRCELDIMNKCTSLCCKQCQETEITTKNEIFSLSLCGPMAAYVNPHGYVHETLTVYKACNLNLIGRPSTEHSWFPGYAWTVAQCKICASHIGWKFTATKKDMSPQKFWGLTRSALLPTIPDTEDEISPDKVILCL

For orientation: DC50 means the midpoint of the concentration-degradation curve. As usually defined, the IC50 is the concentration needed to halve the response being measured. `Cc1sc2c(c1C)C(c1ccc(Cl)cc1)=N[C@@H](CC(=O)N(C)CCOCCNC(=O)COc1cccc3c1C(=O)N(C1CCC(=O)NC1=O)C3=O)c1nnc(C)n1-2` (stereo not given in full): the DC50 in test [1] was 7.1 µM. The same compound returned a relative binding affinity (RBA) in test [2] of 9.6. In the test on HEK293 [3] (Homo sapiens, HEK293, 0.5 h), the IC50 is 1.6 µM.
One may read the EC50 as the concentration needed to bring the measured effect to its halfway point. In the case of `Cc1sc2c(c1C)C(c1ccc(Cl)cc1)=N[C@@H](CC(=O)ON1C(=O)CCC1=O)c1nnc(C)n1-2`, in the test with HEK293 [4], the half-maximal effective concentration (EC50) is more than 50 µM. The DC50 in test [1] was more than 50 µM. Moreover, the half-inhibitory concentration (IC50) in the test on HEK293 [5] (Homo sapiens, HEK293, 0.5 h) is more than 50 µM; in the test on HEK293 [3] (Homo sapiens, HEK293, 0.5 h), more than 50 µM. In the test with HEK293 [6] (setting [9]), the Emax turned out to be 5.26%.
For the compound `Cc1sc2c(c1C)C(c1ccc(Cl)cc1)=N[C@@H](CC(=O)O)c1nnc(C)n1-2`, the EC50 with HEK293 [4] is more than 50 µM. Further, in test [1], the DC50 was more than 50 µM. The half-inhibitory concentration (IC50) in the test on HEK293 [5] (Homo sapiens, HEK293, 0.5 h) was more than 50 µM; with HEK293 [3] (Homo sapiens, HEK293, 0.5 h), more than 50 µM. Also, in the test with HEK293 [6] (0.5 h), the Emax is 14.23%.
On to `Cc1ccc(C(=O)ON2C(=O)CCC2=O)cc1N1CCC(=O)NC1=O`, for which, in the test on HEK293 [4], the EC50 is more than 50 µM. In addition, in test [1], the DC50 was more than 50 µM. In addition, the IC50 in the test on HEK293 [5] (Homo sapiens, HEK293, 0.5 h) came to 6.04 µM; in the test on HEK293 [3] (Homo sapiens, HEK293, 0.5 h), 22.2 µM. In the test on HEK293 [6] (setting [9]), the Emax worked out at 9.24%.
In the case of `Cc1ccc(C(=O)NCCOCCN(C)C(=O)C[C@@H]2N=C(c3ccc(Cl)cc3)c3c(sc(C)c3C)-n3c(C)nnc32)cc1N1CCC(=O)NC1=O`, the 50% degradation concentration (DC50) in test [1] amounted to 0.023 µM. The same compound came in with a relative binding affinity (RBA) in test [2] of 5. Also, the 50% inhibitory concentration (IC50) in the test with HEK293 [3] (Homo sapiens, HEK293, 0.5 h) was found to be 3.2 µM.
Consider `Cc1sc2c(c1C)C(c1ccc(Cl)cc1)=N[C@@H](CC(=O)N[C@H]1C[C@H](N(C)C(=O)COc3cccc4c3C(=O)N(C3CCC(=O)NC3=O)C4=O)C1)c1nnc(C)n1-2` (stereo not given in full), for which the DC50 in test [1] was 0.11 µM. Besides, the relative binding affinity (RBA) in test [2] is 25. Further, in the test on HEK293 [3] (Homo sapiens, HEK293, 0.5 h), the IC50 amounted to 0.089 µM.
As to `Cc1ccc(C(=O)N(C)[C@H]2C[C@H](NC(=O)C[C@@H]3N=C(c4ccc(Cl)cc4)c4c(sc(C)c4C)-n4c(C)nnc43)C2)cc1N1CCC(=O)NC1=O`, the DC50 in test [1] was more than 20 µM. The same compound registered a relative binding affinity (RBA) in test [2] of 6.4. For the same compound, in the test with HEK293 [3] (Homo sapiens, HEK293, 0.5 h), the IC50 stood at 2.1 µM.
With `O=C1CCC(=O)N1O`, the EC50 with HEK293 [4] is more than 50 µM. Moreover, the half-maximal degradation concentration (DC50) in test [1] was more than 50 µM. Also, the IC50 is more than 50 µM in the test on HEK293 [5] (Homo sapiens, HEK293, 0.5 h) and more than 50 µM with HEK293 [3] (Homo sapiens, HEK293, 0.5 h). Further, the Emax in the test on HEK293 [6] (setting [9]) was 10.8%.
For the compound `Cc1ccc(C(=O)N2CCC(Oc3cnc(N4CCN(C(=O)C[C@@H]5N=C(c6ccc(Cl)cc6)c6c(sc(C)c6C)-n6c(C)nnc65)CC4)nc3)CC2)cc1N1CCC(=O)NC1=O`, the DC50 in test [1] was determined as 0.02 µM. In addition, in test [2], the relative binding affinity (RBA) amounted to 0.9. In addition, the IC50 with HEK293 [3] (Homo sapiens, HEK293, 0.5 h) was 0.1 µM.
In the case of `O=C(O)COc1cccc2c1C(=O)N(C1CCC(=O)NC1=O)C2=O` (stereo not given), the EC50 in the test on HEK293 [4] was more than 50 µM. Further, in test [1], the DC50 was more than 50 µM. In addition, the IC50 in the test on HEK293 [5] (Homo sapiens, HEK293, 0.5 h) was 0.83 µM; with HEK293 [3] (Homo sapiens, HEK293, 0.5 h) it was more than 50 µM. Further, the Emax in the test with HEK293 [6] (setting [9]) was 7.58%.
As for `Cc1ccc(C(=O)O)cc1N1CCC(=O)NC1=O`, in the test on HEK293 [4], the EC50 was more than 50 µM. Besides, the half-maximal degradation concentration (DC50) in test [1] is more than 21.7 µM. The IC50 with HEK293 [5] (Homo sapiens, HEK293, 0.5 h) was 1.94 µM; in the test on HEK293 [3] (Homo sapiens, HEK293, 0.5 h), more than 50 µM. Besides, the Emax in the test with HEK293 [6] (setting [9]) was found to be 7.84%.
In the case of `Cc1sc2c(c1C)C(c1ccc(Cl)cc1)=N[C@@H](CC(=O)NCCCCNC(=O)COc1cccc3c1C(=O)N(C1CCC(=O)NC1=O)C3=O)c1nnc(C)n1-2` (stereo in doubt; form 1), the Emax at 10 µM in the test with HEK293 [7] is 25.2%. Besides, the IC50 in the test with HEK293 [5] (Homo sapiens, HEK293, 0.5 h) turned out to be 0.09 µM; in the test on HEK293 [3] (hek293), 2.2 µM.
As to `Cc1ccc(C(=O)N(C)CCN2CCN(C(=O)C[C@@H]3N=C(c4ccc(Cl)cc4)c4c(sc(C)c4C)-n4c(C)nnc43)CC2)cc1N1CCC(=O)NC1=O`, the 50% degradation concentration (DC50) in test [1] came to 0.088 µM. The relative binding affinity (RBA) in test [2] came to 0.9. For the same compound, the IC50 in the test with HEK293 [3] (Homo sapiens, HEK293, 0.5 h) was 4.5 µM.
In the case of `Cc1sc2c(c1C)C(c1ccc(Cl)cc1)=N[C@@H](CC(=O)N1CCN(c3ncc(OC4CCN(C(=O)COc5cccc6c5C(=O)N(C5CCC(=O)NC5=O)C6=O)CC4)cn3)CC1)c1nnc(C)n1-2` (stereo not given in full), in test [1], the DC50 worked out at 0.006 µM. For the same compound, in test [2], the relative binding affinity (RBA) is 2.3. Further, the IC50 in the test on HEK293 [3] (Homo sapiens, HEK293, 0.5 h) is 0.07 µM.
With `O=C1CCC(N2C(=O)c3cccc(OCC(=O)ON4C(=O)CCC4=O)c3C2=O)C(=O)N1` (stereo not given), the concentration giving a half-maximal response (EC50) in the test on HEK293 [4] is more than 50 µM. For the same compound, the DC50 in test [1] was more than 50 µM. Further, the IC50 in the test on HEK293 [5] (Homo sapiens, HEK293, 0.5 h) came to 1.05 µM; with HEK293 [3] (Homo sapiens, HEK293, 0.5 h), 7.42 µM. The Emax in the test on HEK293 [6] (setting [9]) is 11.9%.
Regarding `Cc1sc2c(c1C)C(c1ccc(Cl)cc1)=N[C@@H](CC(=O)N1CCN(CCN(C)C(=O)COc3cccc4c3C(=O)N(C3CCC(=O)NC3=O)C4=O)CC1)c1nnc(C)n1-2` (stereo not given in full), in test [1], the 50% degradation concentration (DC50) was determined as 0.241 µM. In test [2], this compound returned a relative binding affinity (RBA) of 25. Also, in the test with HEK293 [3] (Homo sapiens, HEK293, 0.5 h), the half-inhibitory concentration (IC50) amounted to 0.071 µM.
Regarding `Cc1sc2c(c1C)C(c1ccc(Cl)cc1)=N[C@@H](CC(=O)NCCCCNC(=O)COc1cccc3c1C(=O)N(C1CCC(=O)NC1=O)C3=O)c1nnc(C)n1-2` (stereo in doubt; form 2), the results for the IC50 in the test with HEK293 [5] (hek293) and in the test on HEK293 [3] (hek293) were 0.056 µM and 0.93 µM, respectively. The Emax at 12 µM with HEK293 [8] was 21.7%.
